Source: PubChem (several laboratories)
CSN deneddyl inh = CSN deneddylation inhibition. Q92905. Purified CSN, SCF-Nedd8-OG deneddylation, fluorescence polarization. inhibition, % at 12.5 µM. 360,000 compounds, 0.38% hits;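 active means pattern-corrected inhibition above about 35%, with an unprinted fluorescence ratio check between 0.5 and 1.5, limit read from the data, passing the limit was not always enough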;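 further: 0% = enzyme with substrate and 100% = substrate without enzyme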
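Test system: purified human Csn5 enzyme expressed in HEK293T cells. Amount: 0.24 nM enzyme. Reagent: SCFSkp2-Nedd8OG substrate at 10 nM final. Schedule: 90 min incubation of compound, enzyme and substrate at room temperature. Detection: fluorescence polarization. Read-out: % inhibition of substrate cleavage by Csn5.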
Exocytosis inh = lytic granule exocytosis inhibition; 360,000 compounds, 0.66% hits; TALL-104 LAMP-1 surface exposure, flow cytometry; cells stimulated with thapsigargin and PMA; inhibition, % at 10 µM;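 active means inhibition above about 55%, limit read from the data; inconclusive means no clear call, values can overlap the other calls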
HNF4A DNA FP = change in binding of human HNF4 alpha to DNA | P41235 | HNF4a-FITC DNA binding, fluorescence polarization, 1 h | activity change, % at 10 µM | 360,000 compounds, 0.3% hits | AID 1224865; in the data active means activity change above about 30%, passing the limit was not always enough
Target sequence (P41235 whole entry, looked up): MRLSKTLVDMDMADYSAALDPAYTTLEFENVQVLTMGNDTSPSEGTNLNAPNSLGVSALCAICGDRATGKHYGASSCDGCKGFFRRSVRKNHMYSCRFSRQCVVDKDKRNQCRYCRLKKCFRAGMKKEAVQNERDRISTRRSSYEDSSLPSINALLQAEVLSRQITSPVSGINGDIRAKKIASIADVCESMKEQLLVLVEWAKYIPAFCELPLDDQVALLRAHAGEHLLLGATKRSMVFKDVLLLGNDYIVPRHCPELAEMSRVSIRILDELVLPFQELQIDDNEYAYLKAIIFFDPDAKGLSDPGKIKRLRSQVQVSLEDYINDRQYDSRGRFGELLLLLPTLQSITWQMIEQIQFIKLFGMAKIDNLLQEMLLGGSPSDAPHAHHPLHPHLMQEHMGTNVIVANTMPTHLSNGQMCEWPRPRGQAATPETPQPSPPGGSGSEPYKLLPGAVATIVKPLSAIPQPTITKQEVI
Myeloid diff 2 = compounds promoting myeloid differentiation. ER-HoxA9 myeloid progenitors, lysozyme-GFP differentiation, flow cytometry. calls only at 10 µM. 360,000 compounds, 1% hits. AID 624256;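 active means normalized GFP-positive differentiation at or above the plate's own cutoff, the solvent-only control mean plus 3 SD; inconclusive means no clear call, values can overlap the other calls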;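 further: cells exposed to compound for four days before flow analysis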
An asterisk follows results filed as active; i = inactive; ? = inconclusive; . = no result given; + = active, no number; ! = repeats disagree. This is a sample that favours compounds with a hit; in the whole collection about 2.2% have one here.

SMILES	CSN deneddyl inh	Exocytosis inh	HNF4A DNA FP	Myeloid diff 2
C=C1C(=O)C=C2CN(C(=O)c3ccccc3)[C@@](Cc3ccc(F)cc3)(C(=O)OC)[C@@H]12	-1	1	4	+
O=[N+]([O-])c1ccc(N/N=C/c2cn(Cc3ccc(F)cc3)c3ccccc23)nc1	8	0	16	+
Cc1ccc(NC(=O)CSc2nnnn2-c2ccc3c(c2)OCO3)cc1C	-2	1	3	+
C=CCn1c(C)c(/C=C/c2cc[n+](C)cc2)c2ccccc21	140	19	181	+
CCOC(=O)/C=C1\CC(C(=O)OCC)Oc2ccccc21 (centres undefined)	0	2	1	i
N#CC(C#N)=C1C=CC=CN1/C(=C\c1ccccc1)C(=O)c1cccs1	-10	6	-13	i
CN(C)c1ccc(/C=C/c2nc3ccccc3s2)cc1	18	0	36*	+
Cc1ccc(S(=O)(=O)N2[C@@H](Cc3ccccc3)CO[C@H]2CC(=O)c2ccccc2)cc1	-3	4	-2	i
O=C(N/N=C/c1ccc(N2CCCCC2)o1)c1ccccc1	-15	6	1	i
Cc1nc(SCc2nc3ccc(C(F)(F)F)cc3[nH]2)c2oc3ccccc3c2n1	6	-2	1	i
O=C(O)c1ccc(COc2ccc3c4c(c(=O)oc3c2)CCC4)o1	2	1	-7	i
COc1ccc(C)cc1Nc1n[n+](-c2ccccc2)c(-c2cc([N+](=O)[O-])cc(OC)c2O)s1	73	-1	207	+
Cc1ccccc1-c1nc2ccccc2c(=O)n1/N=C/c1ccccc1[N+](=O)[O-]	1	67*	0	i
COc1cc(C2Oc3ccccc3C=C2[N+](=O)[O-])cc(OC)c1OC (centres undefined)	5	60*	-4	i
CN1/C(=C/C(=O)c2ccc(Cl)cc2)Sc2cc3c(cc21)OCO3	-9	2	45*	i
O=C1NC[C@H](c2ccccc2)OC(=O)[C@H](Cc2ccc(F)cc2)CC/C=C/C[C@@H]1CC(=O)N(CCO)Cc1ccccc1	-2	4	-2	+
COC(=O)c1[nH]c2c(c1C)C(=O)CC(c1cc(OC)ccc1OC)C2 (centres undefined)	3	-2	2	+
COC(=O)c1ccccc1C(=O)N(Cc1cccnc1)CC1CCCN(C2CCCCC2)C1 (centres undefined)	3	8	-1	i
CC(O)(c1cccc(F)c1)c1nc(-c2cncnc2)cs1 (centres undefined)	5	-4	3	i
CC1CN(CC(=O)Nc2nc(-c3ccc(Cl)cc3)cs2)CC(C)O1 (centres undefined)	1	-15	-1	+
O=C1NC(=Nc2ccc(O)cc2)S/C1=C/c1ccco1	5	6	0	i
COc1cccc(-c2nnc(NC(=O)c3ccc(S(=O)(=O)N4CC(C)OC(C)C4)cc3)o2)c1 (centres undefined)	0	3	-1	+
O=C(CCn1ccc2cc(S(=O)(=O)N3CCCC3)ccc21)NCCc1ccccc1	7	-2	5	+
CC(C)CNc1ncnc2c1ncn2[C@H]1CN(Cc2ccc(C(=O)O)cc2)C[C@@H](CO)O1	-8	-5	2	i
Cc1ccc(O)c(NS(=O)(=O)c2cccc3nsnc23)c1	-4	1	79*	i
SMILES	CSN deneddyl inh	Exocytosis inh	HNF4A DNA FP	Myeloid diff 2
O=C(CS(=O)c1ccc(C(F)(F)F)cc1[N+](=O)[O-])Oc1ccccc1 (centres undefined)	5	56*	-2	i
CC(C)n1cnc2c(N(C)c3ccccc3)nc(N(CCN(C)C)Cc3ccccc3)nc21	2	9	8	+
Cc1ccc(NC(=O)CSc2nc3[nH]ncc3c(=O)[nH]2)cc1Cl	0	10	-3	i
COc1ccc(OC)c(NC(=O)CCC(=O)N(Cc2ccc(OC)c(OC)c2)c2nccs2)c1	43*	-3	-3	i
COc1ccc2[nH]c3c4c(ccc3c2c1)C(=O)C=CC4=O	5	-3	46*	.
COc1ccc(NC(=O)c2cc3ccc(O)cc3o/c2=N\O)cc1	4	66*	5	i
Cc1ccc(NC(=O)c2oc3ccccc3c2NC(=O)c2ccc3c(c2)OCO3)cc1	1	2	-2	+
COc1ccc(CN2CC[C@@H]3CN(C(C)=O)[C@H](c4ccccc4Br)C[C@@H]32)cc1	161*	0	1	i
Cc1nnc(NC(=O)c2cc(-c3ccncc3)nc3c(C)cccc23)s1	-1	1	2	i
O=C(O)C1CCCN(S(=O)(=O)c2ccc(-c3ccc(=O)[nH]n3)s2)C1 (centres undefined)	1	-2	1	i
CCn1ncc(C2=NOC(C(=O)NCC(C)C)C2)c1C (centres undefined)	1	-1	-4	i
OCC(O)C1OC(Nc2ccc(Cl)cc2)C(O)C1O (centres undefined)	3	2	-1	+
O=C(CCOc1ccccc1)Nc1ccc(S(=O)(=O)Nc2ncccn2)cc1	-2	10	4	i
c1ccc(CC[C@@H]2CC[C@@H](CCc3ccccc3)N2)cc1	43*	1	7	i
COc1ccc(OC)c(N2C(N)=NC(N)=NC23CCCC3)c1	-3	3	0	i
Cc1nnc(N2CCC(C(=O)N3CCCCC3)CC2)c2nn(-c3ccc(Cl)cc3)c(C)c12	3	-26	6	?
O=[N+]([O-])c1ccc(COP(=O)(O)OCc2ccc([N+](=O)[O-])cc2)cc1	-3	15	6	+!
O=C1CCc2cc(S(=O)(=O)NCCCC(=O)N3CCN(Cc4ccc5c(c4)OCO5)CC3)ccc2N1	-5	-1	4	i
CC(=O)Nc1cc(-c2cccc(F)c2)cn2c(-c3ccccc3)cnc12	1	48	-2	i
CC(C)C[C@H]1CN=C(Nc2ccccc2)N1CC1CCC(C)CC1 (some centres undefined)	5	17	-1	i
Cc1cc2c3c(c1)C1(C(=O)N3C(C)(C)CC2C)C(C#N)=C(N)Oc2n[nH]c(C)c21 (centres undefined)	-1	0	0	i
Cc1ccccc1NC(=O)c1cccc(S(=O)(=O)N2CCCCC2)c1	-2	5	0	i
CCOC(=O)c1cc(NC(=O)c2ccccc2)c(=O)oc1C(F)(F)F	14	-1	46*	i
Cc1ccc(C(C(=O)NC2CCCC2)N(C(=O)c2csnn2)c2cccc(F)c2)o1 (centres undefined)	0	0	2	i
Cc1ccc([C@H]2C[C@H](n3cc(-c4ccc(F)cc4)nn3)[C@@H](O)CN2C(=O)C2CCCCC2)cc1	2	-7	-1	i
CCCn1cc([C@@H]2C[C@H]3CN(Cc4cccc(Cl)c4)C(=O)[C@]34CCCN24)c(C)n1	3	4	-1	i
